Measurements published in ChEMBL document CHEMBL1165858, “Synthesis and biological evaluation of beta-chloro vinyl chalcones as inhibitors of TNF-alpha and IL-6 with antimicrobial activity” (Eur J Med Chem, 2010).
≈ marks a conversion by molar mass, not a printed value. Calls of active or inactive are those of the source. The rule behind the calls is not given here.

How the values were obtained:
Staphylococcus aureus [1] = assay: Antibacterial activity against Staphylococcus aureus NCIM 2120 after 24 hrs by disc diffusion method; format: functional; details: for MIC: Staphylococcus aureus, NCIM 2120, 24 h
How it was run: (§1)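 Paper disc diffusion (6.25 mm Whatman no.1 discs, dry-heat sterilized at 140 °C for 1 h) loaded with compounds at different concentrations in DMSO. Discs were placed in triplicate on nutrient agar seeded with fresh bacterial culture and incubated at 37 °C for 24 h, with solvent and growth controls. Zones of inhibition (mm) and MIC, the concentration completely inhibiting growth, were recorded.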

THP-1 [2] = assay: Antiinflammatory activity in human THP1 cells assessed as inhibition of LPS-induced IL-6 secretion at 10 uM treated 30 mins before LPS challenge measured after 24 hrs by ELISA relative to control; format: functional
How it was run: (§2)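 THP-1 cells were grown in RPMI 1640 with 10% FBS and penicillin/streptomycin, then differentiated with PMA. Compound or vehicle (0.5% DMSO) was added for 30 min at 37 °C, followed by LPS (E. coli 0127:B8, final 1 µg/mL). After 24 h at 37 °C in 5% CO2, TNF-α and IL-6 in the supernatants were quantified by ELISA. Values are the mean of n = 2.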

Trichoderma viride = assay: Antibacterial activity against Trichoderma viride TT after 72 hrs by disc diffusion method; format: functional; details: for MIC: Trichoderma viride, TT, 72 h
How it was run: (§3)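 Agar disc diffusion against fungi. Fungi were maintained on potato dextrose agar at (25 ± 2) °C for five days before use. Compounds were dissolved in DMSO (10 mg/mL initial solutions) and loaded on discs placed on freshly seeded plates alongside a solvent control disc. Plates were held at 4 °C for 24 h for diffusion, then incubated at 37 ± 5 °C for 72 h. Zones of inhibition (mm) and MICs were recorded.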

Penicillium chrysogenum = assay: Antibacterial activity against Penicillium chrysogenum NCIM 707 after 72 hrs by disc diffusion method; format: functional; details: for MIC: Penicillium chrysogenum, NCIM 707, 72 h; how it was run: as §3
THP-1 [3] = assay: Antiinflammatory activity in human THP1 cells assessed as inhibition of LPS-induced TNFalpha secretion at 10 uM treated 30 mins before LPS challenge measured after 24 hrs by ELISA relative to control; format: functional; how it was run: as §2
Proteus vulgaris [4] = assay: Antibacterial activity against Proteus vulgaris NCIM 2813 after 24 hrs by disc diffusion method; format: functional; details: for MIC: Proteus vulgaris, NCIM 2813, 24 h; how it was run: as §1
Aspergillus fumigatus = assay: Antibacterial activity against Aspergillus fumigatus NCIM 902 after 72 hrs by disc diffusion method; format: functional; details: for MIC: Aspergillus fumigatus, NCIM 902, 72 h; how it was run: as §3
[5] = Cytotoxicity against […] at 10 uM; format: cell-based
Klebsiella pneumoniae [6] = assay: Antibacterial activity against Klebsiella pneumoniae NCIM 5082 after 24 hrs by disc diffusion method; format: functional; details: for MIC: Klebsiella pneumoniae, NCIM 5082, 24 h; how it was run: as §1
Escherichia coli [7] = assay: Antibacterial activity against Escherichia coli NCIM 2065 after 24 hrs by disc diffusion method; format: functional; details: for MIC: Escherichia coli, NCIM 2065, 24 h; how it was run: as §1
Aspergillus niger = assay: Antibacterial activity against Aspergillus niger NCIM 545 after 72 hrs by disc diffusion method; format: functional; details: for MIC: Aspergillus niger, NCIM 545, 72 h; how it was run: as §3
Candida albicans = assay: Antibacterial activity against Candida albicans NCIM 3100 after 72 hrs by disc diffusion method; format: functional; how it was run: as §3
Bacillus subtilis [8] = assay: Antibacterial activity against Bacillus subtilis NCIM 2546 after 24 hrs by disc diffusion method; format: functional; details: for MIC: Bacillus subtilis, NCIM 2546, 24 h; how it was run: as §1
Proteus vulgaris [9] = assay: Antibacterial activity against Proteus vulgaris NCIM 2813 at > 100 […] after 24 hrs by disc diffusion method; format: functional, organism-based
Staphylococcus aureus [10] = assay: Antibacterial activity against Staphylococcus aureus NCIM 2120 at > 100 […] after 24 hrs by disc diffusion method; format: functional, organism-based
Bacillus subtilis [11] = assay: Antibacterial activity against Bacillus subtilis NCIM 2546 at > 100 […] after 24 hrs by disc diffusion method; format: functional, organism-based
Escherichia coli [12] = assay: Antibacterial activity against Escherichia coli NCIM 2065 at > 100 […] after 24 hrs by disc diffusion method; format: functional, organism-based
Klebsiella pneumoniae [13] = assay: Antibacterial activity against Klebsiella pneumoniae NCIM 5082 at > 100 […] after 24 hrs by disc diffusion method; format: functional, organism-based

| Molecule | inhibition zone (IZ) (Staphylococcus aureus [1]) [mm] | MIC (Staphylococcus aureus [1]) [µg/mL] | inhibition at 10 µM (THP-1 [2]) [%] | inhibition zone (IZ) (Trichoderma viride) [mm] | MIC (Trichoderma viride) [µg/mL] | inhibition zone (IZ) (Penicillium chrysogenum) [mm] | MIC (Penicillium chrysogenum) [µg/mL] | inhibition at 10 µM (THP-1 [3]) [%] | inhibition zone (IZ) (Proteus vulgaris [4]) [mm] | MIC (Proteus vulgaris [4]) [µg/mL] | inhibition zone (IZ) (Aspergillus fumigatus) [mm] | MIC (Aspergillus fumigatus) [µg/mL] | Activity [5] | inhibition zone (IZ) (Klebsiella pneumoniae [6]) [mm] | MIC (Klebsiella pneumoniae [6]) [µg/mL] | inhibition zone (IZ) (Escherichia coli [7]) [mm] | inhibition zone (IZ) (Aspergillus niger) [mm] | inhibition zone (IZ) (Candida albicans) [mm] | inhibition zone (IZ) (Bacillus subtilis [8]) [mm] | MIC (Aspergillus niger) [µg/mL] | other results |
| --- | --- | --- | --- | --- | --- | --- | --- | --- | --- | --- | --- | --- | --- | --- | --- | --- | --- | --- | --- | --- | --- |
| COc1cc(O)c(C(=O)/C=C/C=C(\Cl)c2ccc(Cl)cc2Cl)c(OC)c1 | 19 | 25 (≈ 60.4 µM) | 67 | 18 | 25 (≈ 60.4 µM) | 17 | 25 (≈ 60.4 µM) | 0 | 19 | 25 (≈ 60.4 µM) | 17 | 50 (≈ 121 µM) | Non-toxic | 15 | 50 (≈ 121 µM) | 14 | 10 | 10 | 17 |  | MIC (Escherichia coli [7]): 50 µg/mL (≈ 121 µM); MIC (Bacillus subtilis [8]): 50 µg/mL (≈ 121 µM) |
| COc1cc(OC)cc(/C(Cl)=C/C=C/C(=O)c2c(O)cc(OC)cc2OC)c1 |  |  | 45 | 14 | 50 (≈ 124 µM) | 15 | 50 (≈ 124 µM) | 13 |  |  | 14 | 50 (≈ 124 µM) | Non-toxic |  |  |  | 16 | 12 |  | 50 (≈ 124 µM) | MIC (Proteus vulgaris [9]): inactive; MIC (Staphylococcus aureus [10]): inactive; MIC (Bacillus subtilis [11]): inactive; MIC (Escherichia coli [12]): inactive; MIC (Klebsiella pneumoniae [13]): inactive |
| GENTAMICIN |  |  |  |  |  |  |  |  | 18 |  |  |  |  | 22 |  |  |  |  | 24 |  |  |
| OC(Cn1cncn1)(Cn1cncn1)c1ccc(F)cc1F [FLUCONAZOLE] |  |  |  | 22 | 25 (≈ 81.6 µM) | 22 | 25 (≈ 81.6 µM) |  |  |  | 20 | 25 (≈ 81.6 µM) |  |  |  |  | 20 | 18 |  | 25 (≈ 81.6 µM) | MIC (Candida albicans; Candida albicans, NCIM 3100, 72 h): 25 µg/mL (≈ 81.6 µM) |
| CC1(C)S[C@@H]2[C@H](NC(=O)Cc3ccccc3)C(=O)N2[C@H]1C(=O)O [PENICILLIN G] | 20 | 25 (≈ 74.8 µM) |  |  |  |  |  |  | 22 | 25 (≈ 74.8 µM) |  |  | Non-toxic | 21 | 25 (≈ 74.8 µM) | 18 |  |  | 22 |  | MIC (Escherichia coli [7]): 25 µg/mL (≈ 74.8 µM); MIC (Bacillus subtilis [8]): 25 µg/mL (≈ 74.8 µM) |
| COc1cc(O)c(C(=O)/C=C/C=C(\Cl)c2ccc(F)cc2)c(OC)c1 | 14 | 50 (≈ 138 µM) | 83 | 16 | 50 (≈ 138 µM) | 14 | 50 (≈ 138 µM) | 16 | 18 | 25 (≈ 68.9 µM) | 14 | 50 (≈ 138 µM) | Non-toxic | 14 | 50 (≈ 138 µM) | 16 | 17 | 10 | 22 | 25 (≈ 68.9 µM) | MIC (Escherichia coli [7]): 50 µg/mL (≈ 138 µM); MIC (Bacillus subtilis [8]): 25 µg/mL (≈ 68.9 µM) |
| COc1cccc(/C(Cl)=C/C=C/C(=O)c2c(O)cc(OC)cc2OC)c1 | 15 | 50 (≈ 133 µM) | 39 | 16 | 50 (≈ 133 µM) | 17 | 25 (≈ 66.7 µM) | 11 |  |  | 16 | 50 (≈ 133 µM) | Non-toxic | 14 | 50 (≈ 133 µM) | 10 | 16 | 13 |  | 50 (≈ 133 µM) |  |
